According to ChEMBL document CHEMBL5360632, “Quinazolinone Compounds Have Potent Antiviral Activity against Zika and Dengue Virus” (J Med Chem, 2023):

Columns and labels:
Zika virus [1] = assay: Antiviral activity against ZIKV FLR infected in Vero cells assessed as inhibition of viral replication by measuring reduction in cytopathic effect at 10 uM preincubated with compounds for 2 hrs followed by replacement with fresh media containing compounds and measured after 48 hrs by MTT assay relative to control; type: functional; settings: time 50 hrs
Procedure, shortened: (§1)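 Monolayers of 2 × 10^4 cells/well in DMEM with 2% FBS. Infected at 0.1 MOI together with compound for 2h. Wells washed with PBS, then fresh medium with compound added in duplicate and incubated 48h at 37 °C. Supernatant titred by end-point dilution: half-log dilutions on Vero monolayers in quadruplicate for 5–7 days, CPE by microscope then MTT. TCID50 compared with untreated; EC50 from dose-response fit of ≥2 independent experiments.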

Zika virus [2] = assay: Antiviral activity against ZIKV FLR infected in Vero cells assessed as inhibition of viral replication by measuring reduction in cytopathic effect at 1 uM preincubated with compounds for 2 hrs followed by replacement with fresh media containing compounds and measured after 48 hrs by MTT assay relative to control; type: functional; settings: time 50 hrs; procedure, shortened: as §1
Vero = assay: Cytotoxicity against African green monkey Vero cells at 10 uM; type: toxicity, cell-based; settings: chlorocebus sabaeus
Procedure, shortened: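 Vero monolayers in 96-well plates, treated with compound at 10 μM in duplicate for 72 h during the phenotypic anti-ZIKV screen (0.1 MOI ZIKV FLR strain). An MTT assay optionally quantified viable cells.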

Zika virus [3] = assay: Antiviral activity against ZIKV FLR infected in mosquito C6/36 cells assessed as inhibition of viral replication pretreated with compounds for 2 hrs followed by replacement with fresh medium containing compound and measured after 48 hrs bt MTT assay; type: functional, organism-based; procedure, shortened: as §1
Zika virus [4] = assay: Antiviral activity against ZIKV FLR infected in human U87 cells assessed as inhibition of viral replication pretreated with compounds for 2 hrs followed by replacement with fresh medium containing compound and measured after 48 hrs by MTT assay; type: functional, organism-based; settings: U-87 MG; procedure, shortened: as §1
Zika virus [5] = assay: Antiviral activity against ZIKV FLR infected in Vero cells assessed as inhibition of viral replication by measuring reduction in cytopathic effect preincubated with compounds for 2 hrs followed by replacement with fresh media containing compounds and measured after 48 hrs by MTT assay; type: functional, organism-based; procedure, shortened: as §1
U-87 MG = assay: Cytotoxicity against human U87 cells assessed as reduction in cell viability; type: toxicity, cell-based; settings: u-87mg atcc
dengue virus type 2 = assay: Antiviral activity against Dengue virus serotype 2 K0049 infected in Vero cells assessed as inhibition of viral replication pretreated for 2 hrs followed by replacement with fresh medium containing compound and measured after 48 hrs by MTT assay; type: functional, organism-based; procedure, shortened: as §1
Zika virus [6] = assay: Antiviral activity against ZIKV FLR infected in Vero cells assessed as inhibition of viral replication by measuring log reduction in cytopathic effect at 10 uM preincubated with compounds for 2 hrs followed by replacement with fresh media containing compounds and measured after 48 hrs by MTT assay; type: functional; settings: time 50 hrs; procedure, shortened: as §1
Zika virus [7] = assay: Antiviral activity against ZIKV FLR infected in Vero cells assessed as inhibition of viral replication by measuring log reduction in cytopathic effect at 1 uM preincubated with compounds for 2 hrs followed by replacement with fresh media containing compounds and measured after 48 hrs by MTT assay; type: functional; settings: time 50 hrs; procedure, shortened: as §1
Zika virus [8] = assay: Antiviral activity against ZIKV FLR infected in Vero cells assessed as reduction in number of viral RNA copies by qRT-PCR analysis; type: functional, organism-based; settings: dose 0.3-10 µM
Procedure, shortened: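 Viral RNA measured in cell supernatant after compound treatment. Copies/mL calculated from a standard curve.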

Row | Structure (SMILES) | inhibition at 10 µM (Zika virus [1]) [%] | further results
1 | COc1cccc(-n2c(/C=C/c3cccc(OC)n3)nc3ccc(N4CCOCC4)cc3c2=O)c1 | 99 | –
2 | CC(C)(C)c1cccc(-n2c(/C=C/c3ccc(C(F)(F)F)nc3)nc3ccc(N4CCCCC4)cc3c2=O)c1 | 90 | –
3 | COc1cccc(/C=C/c2nc3ccc(-c4ccc(N(C)C)cc4)cc3c(=O)n2-c2cccc(C(C)(C)C)c2)n1 | 96.8 | –
4 | COc1cccc(/C=C/c2nc3ccc(N4CCCCC4)cc3c(=O)n2-c2cccc(C)c2)n1 | 99.9 | inhibition at 1 µM (Zika virus [2]): 0%
5 | COc1cccc(/C=C/c2nc3ccccc3c(=O)n2-c2cccc(C(C)(C)C)c2)n1 | 0 | –
6 | COc1cccc(/C=C/c2nc3ccccc3c(=O)n2-c2cccc(C(C)(C)C)c2)c1 | 0 | –
7 | COc1cccc(/C=C/c2nc3ccc(N4CCN(C)CC4)cc3c(=O)n2-c2cccc(C(C)(C)C)c2)n1 | – | Activity (Vero): Toxic
8 | COc1cccc(CCc2nc3ccc(N4CCCCC4)cc3c(=O)n2-c2cccc(C(C)(C)C)c2)n1 | 0 | –
9 | CC(C)(C)c1cccc(-n2c(/C=C/c3ccncc3)nc3ccccc3c2=O)c1 | 68.4 | –
10 | CCN(CC)CCCC(C)Nc1ccnc2cc(Cl)ccc12 (configuration not stated) [CHLOROQUINE] | 90 | –
11 | COc1cccc(-n2c(/C=C/c3cccc(OC)n3)nc3ccc(N4CCCCC4)cc3c2=O)c1 | 99.9 | EC50 (Zika virus [3]): 770 nM; EC50 (Zika virus [4]): 690 nM; EC50 (Zika virus [5]): 210 nM; inhibition at 1 µM (Zika virus [2]): 90%; CC50 (U-87 MG): > 20000 nM; EC50 (dengue virus type 2): 560 nM
12 | COc1cccc(/C=C/c2nc3ccc(Cl)cc3c(=O)n2-c2cccc(C(C)(C)C)c2)n1 | 0 | –
13 | COc1ccc2nc(/C=C/c3cccc(OC)n3)n(-c3cccc(C(C)(C)C)c3)c(=O)c2c1 | 0 | –
14 | COc1cccc(/C=C/c2nc3ccc(-c4ccc(F)cc4)cc3c(=O)n2-c2cccc(C(C)(C)C)c2)n1 | 99 | –
15 | NCc1ccc(-c2ncc(OCC3CCNCC3)nc2-c2ccc(-c3ccoc3)cc2)cc1 | – | inhibition at 1 µM (Zika virus [2]): 68%
16 | COc1cccc(/C=C/c2nc3ccc(N4CCCCC4)cc3c(=O)n2-c2cccc(C(C)(C)C)c2)c1 | 99.9 | inhibition at 1 µM (Zika virus [2]): 68.4%
17 | COc1cccc(/C=C/c2nc3ccc(N4CCNCC4)cc3c(=O)n2-c2cccc(C(C)(C)C)c2)n1 | – | Activity (Vero): Toxic
18 | COc1ncccc1/C=C/c1nc2ccccc2c(=O)n1-c1cccc(C(C)(C)C)c1 | 68.4 | log(activity) (Zika virus [6]): 0.5
19 | COc1cccc(/C=C/c2nc3ccc(N4CCCC4)cc3c(=O)n2-c2cccc(C(C)(C)C)c2)n1 | 68.4 | –
20 | COc1cccc(CCc2nc3ccc(N4CCOCC4)cc3c(=O)n2-c2cccc(C(C)(C)C)c2)n1 | 0 | –
21 | COc1cccc(/C=C/c2nc3ccc(N4CCC(N5CCOCC5)CC4)cc3c(=O)n2-c2cccc(C(F)(F)F)c2)n1 | 68.4 | –
22 | CC(C)(C)c1cccc(-n2c(/C=C/c3ccccc3)nc3ccccc3c2=O)c1 | 0 | –
23 | CCN(CC)c1ccc2nc(/C=C/c3cccc(OC)n3)n(-c3cccc(C(C)(C)C)c3)c(=O)c2c1 | 99.9 | log(activity) (Zika virus [6]): 3; inhibition at 1 µM (Zika virus [2]): 68.4%; log(activity) (Zika virus [7]): 0.5
24 | COc1cccc(-c2ccc3nc(/C=C/c4cccc(OC)n4)n(-c4cccc(C(C)(C)C)c4)c(=O)c3c2)c1 | 0 | –
25 | CC(C)(C)c1ccc(-n2c(/C=C/c3cncc(Br)c3)nc3ccccc3c2=O)cc1 | 0 | –
26 | CC(C)(C)c1ccc(-n2c(/C=C/c3cncnc3)nc3ccccc3c2=O)cc1 | 0 | –
27 | COc1cccc(-n2c(/C=C/c3cccnc3)nc3ccccc3c2=O)c1 | 68.4 | log(activity) (Zika virus [6]): 0.5

Row | Structure (SMILES) | inhibition at 10 µM (Zika virus [1]) [%] | further results
28 | CC(C)(C)c1ccc(-n2c(/C=C/c3cccnc3)nc3ccccc3c2=O)cc1 | 0 | –
29 | COc1cccc(/C=C/c2nc3ccc(OC)cc3c(=O)n2-c2cccc(C(C)(C)C)c2)c1 | 0 | –
30 | COc1cccc(/C=C/c2nc3ccc(N4CCOCC4)cc3c(=O)n2-c2cccc(C(F)(F)F)c2)n1 | 0 | –
31 | COc1cccc(/C=C/c2nc3ccc(N4CCOCC4)cc3c(=O)n2-c2cccc(C)c2)n1 | 90 | –
32 | CC(C)(C)c1cccc(-n2c(/C=C/c3ccc4ccccc4c3)nc3ccc(N4CCCCC4)cc3c2=O)c1 | 99.7 | –
33 | COc1cccc(/C=C/c2nc3ccc(N4CCC(N5CCOCC5)CC4)cc3c(=O)n2-c2cccc(C)c2)n1 | 99.9 | inhibition at 1 µM (Zika virus [2]): 0%
34 | CC(C)(C)c1cccc(-n2c(/C=C/c3ccc(C(F)(F)F)nc3)nc3ccccc3c2=O)c1 | 90 | log(activity) (Zika virus [6]): 0.5
35 | CC(C)(C)c1cccc(-n2c(/C=C/c3cccnc3)nc3ccccc3c2=O)c1 | 0 | –
36 | COc1cccc(/C=C/c2nc3ccc(N4CCCCC4)cc3c(=O)n2-c2cccc(C(F)(F)F)c2)n1 | 99 | –
37 | CC(C)(C)c1cccc(-n2c(/C=C/c3ccc(C(F)(F)F)cc3)nc3ccccc3c2=O)c1 | 90 | –
38 | COc1cccc(-n2c(/C=C/c3cccc(OC)n3)nc3ccc(N4CCC(N5CCOCC5)CC4)cc3c2=O)c1 | 99.9 | inhibition at 1 µM (Zika virus [2]): 68.4%
39 | CC(C)(C)c1cccc(-n2c(/C=C/c3cncnc3)nc3ccccc3c2=O)c1 | 68.4 | –
40 | COc1cccc(/C=C/c2nc3ccc(N4CCN(C(=O)OC(C)(C)C)CC4)cc3c(=O)n2-c2cccc(C(C)(C)C)c2)n1 | 99 | –
41 | CC(C)(C)c1cccc(-n2c(/C=C/c3ccc4ccccc4c3)nc3ccccc3c2=O)c1 | 68.4 | –
42 | COc1cc(/C=C/c2nc3ccc(N4CCN(C)CC4)cc3c(=O)n2-c2cccc(C(C)(C)C)c2)cc(OC)c1 | – | Activity (Vero): Toxic
43 | COc1cccc(/C=C/c2nc3ccc(C4=CCOCC4)cc3c(=O)n2-c2cccc(C(C)(C)C)c2)n1 | 96.8 | –
44 | COc1cccc(/C=C/c2nc3ccc(N4CCCCC4)cc3c(=O)n2-c2cccc(C(C)(C)C)c2)n1 | 99.9 | EC50 (Zika virus [3]): 750 nM; EC50 (Zika virus [4]): 820 nM; EC50 (Zika virus [5]): 900 nM; Activity (Zika virus [8]): Dose-Dependent Effect; inhibition at 1 µM (Zika virus [2]): 90%; CC50 (U-87 MG): > 20000 nM; EC50 (dengue virus type 2): 160 nM
45 | Cc1ccccc1-n1c(/C=C/c2cccnc2)nc2ccccc2c1=O | 0 | –
46 | Cc1cccc(-n2c(/C=C/c3cccnc3)nc3ccccc3c2=O)c1 | 0 | –
47 | O=c1c2ccccc2nc(/C=C/c2cccnc2)n1-c1ccccc1 | 0 | –
48 | COc1cccc(/C=C/c2nc3ccc(N4CCN(C(=O)OC(C)(C)C)CC4)cc3c(=O)n2-c2cccc(C(C)(C)C)c2)c1 | 99 | –
49 | COc1ccccc1/C=C/c1nc2ccccc2c(=O)n1-c1cccc(C(C)(C)C)c1 | 0 | –
50 | COc1cccc(/C=C/c2nc3ccc(N4CCC(N5CCOCC5)CC4)cc3c(=O)n2-c2cccc(C(C)(C)C)c2)n1 | 99.9 | inhibition at 1 µM (Zika virus [2]): 90%
51 | CC(C)(C)c1cccc(-n2c(/C=C/c3ccncc3)nc3ccc(N4CCCCC4)cc3c2=O)c1 | 68.4 | –
52 | COc1cccc(/C=C/c2nc3ccc(-c4ccc(N5CCCC5)cc4)cc3c(=O)n2-c2cccc(C(C)(C)C)c2)n1 | 96.8 | –
53 | COc1cccc(/C=C/c2nc3ccc(-c4ccncc4)cc3c(=O)n2-c2cccc(C(C)(C)C)c2)n1 | 0 | –
